ChEMBL document CHEMBL4376883, “Discovery and Optimization of Small Molecules Targeting the Protein-Protein Interaction of Heat Shock Protein 90 (Hsp90) and Cell Division Cycle 37 as Orally Active Inhibitors for the Treatment of Colorectal Cancer” (J Med Chem, 2020)
pIC50: −log10 of the molar value.

Legend:
[1] = target: Heat shock protein HSP 90-beta/Hsp90 co-chaperone Cdc37 (Homo sapiens) (UniProt P08238+Q16543); assay: Inhibition of His-tagged HSP90/GST-tagged Cdc37 (unknown origin) protein-protein interaction at 100 uM measured after 1 hr by HTRF assay relative to control; format: protein-complex assay
Method in brief: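 His-Hsp90 and GST-Cdc37 were premixed at a final 80 nM in PBS with 200 mM KF, pH 7.4. Compound was added and the mix incubated 1 h at 37 °C, then read by HTRF. Inhibition rate was taken at 100 μM compound.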

[2] = test system: L02; assay: Cytotoxicity against human L02 cells measured after 72 hrs by CCK8 assay; format: functional, cell-based; details: L02, 72 h
Method in brief: (§1)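 Cells grown in RPMI 1640 with 10% FBS at 37 °C, 5% CO2; STR-authenticated and mycoplasma-checked. Seeded at 3000-5000 cells/well and left 24 h. Serial compound dilutions added for 72 h, with matched DMSO as control. Viability read by CCK8 kit using the standard protocol. IC50 values derived from at least three parallel experiments.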

[3] = target: T1, Heat shock protein HSP90 (Homo sapiens, UniProt P07900+P08238); assay: Inhibition of recombinant full-length HSP90 ATPase activity N-terminal domain (9 to 236 residues) (unknown origin) expressed in Escherichia coli BL21 (DE3) measured after 1 hr by ADP hunter plus assay
[4] = target: T1, Heat shock protein HSP90; assay: Binding affinity to recombinant […] HSP90 N-terminal domain (9 to 236 residues) (unknown origin) expressed in Escherichia coli BL21 (DE3) assessed as change in melting temperature by SYPRO dye based thermal shift assay
Method in brief: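 Hsp90 N-terminal domain (10 µM) mixed with compound at 200, 100, 50 or 10 µM in 1× PBS, pH 8.0, with 6× SYPRO Orange. Heated from room temperature to 99 °C at 1 °C/min; fluorescence read at 492 nm excitation and 610 nm emission.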

[5] = target: T1, Heat shock protein HSP90; assay: Binding affinity to recombinant […] HSP90 N-terminal domain (9 to 236 residues) (unknown origin) expressed in Escherichia coli BL21 (DE3) by isothermal calorimetric method
Method in brief: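 ITC: 50 µM Hsp90 in the cell and 300 µM compound in the syringe, both in 20 mM Tris-HCl, 150 mM NaCl, pH 7.4. Nineteen injections at 180 s intervals with stirring at 1000 rpm.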

[6] = target: T1, Heat shock protein HSP90; assay: Binding affinity to recombinant […] biotinylated-HSP90 N-terminal domain (9 to 236 residues) (unknown origin) expressed in Escherichia coli BL21 (DE3) by biolayer interferometry
Method in brief: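 Biotinylated Hsp90 (100 µg/mL) loaded onto streptavidin sensors prewetted 10 min in PBS with 0.05% BSA and 0.01% Tween 20. Analyte binding measured at 28 °C. Double reference subtraction applied; data fitted to a 1:1 model with K_D = K_off/K_on.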

[7] = Permeability of the compound at pH 7.4 by PAMPA; format: ADME; details: read-out: permeability
Method in brief: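 Permeability coefficient (Pe) was measured at pH 7.4 by double-sink PAMPA.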

[8] = test system: A549; assay: Antiproliferative activity against human A549 cells measured after 72 hrs by CCK8 assay; format: functional, cell-based; details: A549, 72 h; method in brief: as §1
[9] = test system: HCT-116; assay: Antiproliferative activity against human HCT116 cells measured after 72 hrs by CCK8 assay; format: functional, cell-based; details: HCT-116, 72 h; method in brief: as §1
[10] = Distribution coefficient, log D of the compound at pH 7.4 by potentiometric titration method; format: physicochemical; details: octanol/water
Method in brief: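 log D at pH 7.4 measured by potentiometric titration on a Gemini Profiler.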

**Q.** For `CCC(CC)Nc1nccc(Nc2ccc(N(CC(=O)OC)S(=O)(=O)c3c(C)cc(C)cc3C)cc2)n1`, which inhibition [1] is on record?
**A.** < 50%

**Q.** With `Cc1cc(C)c(S(=O)(=O)N(CC(N)=O)c2ccc(Nc3ccnc(N4CCCC4)n3)cc2)c(C)c1` as the compound, how does the inhibition [1] read?
**A.** < 50%

**Q.** For `COc1ccc(CN(c2ccc(Nc3ccnc(N4CCCC4)n3)cc2)S(=O)(=O)c2c(C)cc(C)cc2C)cc1`, which inhibition [1] is on record?
**A.** < 50%

**Q.** Which inhibition [1] does the source give for `CCN(CC)c1nccc(Nc2ccc(N(CC(=O)OC)S(=O)(=O)c3c(C)cc(C)cc3C)cc2)n1` here?
**A.** < 50%

**Q.** With `CC(C)(C)c1ccc(S(=O)(=O)Nc2ccc(Nc3ccnc(N4CCCC4)n3)cc2)cc1` as the compound, how does the inhibition [1] read?
**A.** < 20%

**Q.** For `Cc1cc(C)c(S(=O)(=O)N(CC(=O)O)c2ccc(Nc3ccnc(N4CCCCC4)n3)cc2)c(C)c1`, which inhibition [1] is on record?
**A.** 86.2%

**Q.** For `Cc1cc(C)c(S(=O)(=O)N(Cc2ccc(C(=O)O)cc2)c2ccc(Nc3ccnc(N4CCCC4)n3)cc2)c(C)c1`, which inhibition [1] is on record?
**A.** 52.8%

**Q.** What does the source list for `Cc1cc(C)c(S(=O)(=O)N(Cc2nnn[nH]2)c2ccc(Nc3ccnc(N4CCNCC4)n3)cc2)c(C)c1`?
**A.** pIC50 [2]: < 4.30; inhibition [1]: 98.6%; IC50 [3]: > 100 µM; ΔTm [4]: 1.36 °C; Kd [5]: 2.4 µM; Kd [6]: 5.5 µM; Papp [7]: 55.4 ×10⁻⁶ cm/s; pIC50 [8]: 4.42; pIC50 [9]: 5.27

**Q.** With `COc1ccc(S(=O)(=O)Nc2ccc(Nc3ccnc(N4CCCC4)n3)cc2)cc1` as the compound, how does the inhibition [1] read?
**A.** < 20%

**Q.** For `Cc1cc(C)c(S(=O)(=O)N(Cc2ccc(Cl)cc2)c2ccc(Nc3ccnc(N4CCCC4)n3)cc2)c(C)c1`, which inhibition [1] is on record?
**A.** < 50%

**Q.** Which inhibition [1] does the source give for `O=S(=O)(Nc1ccc(Nc2ccnc(N3CCCC3)n2)cc1)c1ccc(C(F)(F)F)cc1` here?
**A.** < 20%

**Q.** Which inhibition [1] does the source give for `Cc1cc(C)c(S(=O)(=O)N(CC(=O)O)c2ccc(Nc3ccnc(N4CCN(C)CC4)n3)cc2)c(C)c1` here?
**A.** 71.1%

**Q.** For `COC(=O)CN(c1ccc(Nc2ccnc(NC3CC3)n2)cc1)S(=O)(=O)c1c(C)cc(C)cc1C`, which inhibition [1] is on record?
**A.** < 50%

**Q.** For `Cc1cc(C)c(S(=O)(=O)N(Cc2ccc(C(C)C)cc2)c2ccc(Nc3ccnc(N4CCCC4)n3)cc2)c(C)c1`, which inhibition [1] is on record?
**A.** < 50%

**Q.** Which inhibition [1] does the source give for `COc1ccc(S(=O)(=O)Nc2ccc(Nc3ccnc(N4CCCC4)n3)cc2)c(OC)c1` here?
**A.** 36.2%

**Q.** For `CCC(CC)Nc1nccc(Nc2ccc(N(CC(=O)O)S(=O)(=O)c3c(C)cc(C)cc3C)cc2)n1`, which inhibition [1] is on record?
**A.** < 50%

**Q.** For `Cc1cc(C)c(S(=O)(=O)Nc2ccc(Nc3ccnc(N4CCCC4)n3)cc2)c(C)c1`, which inhibition [1] is on record?
**A.** 66%

**Q.** With `Cc1cc(C)c(S(=O)(=O)N(CC(=O)NO)c2ccc(Nc3ccnc(N4CCNCC4)n3)cc2)c(C)c1` as the compound, how does the logD [10] read?
**A.** 0.82

**Q.** What about the pIC50 [2] of the same compound?
**A.** 4.66

**Q.** What about the inhibition [1] of the same compound?
**A.** 96.2%

**Q.** And the IC50 [3]?
**A.** > 100 µM

**Q.** And the ΔTm [4]?
**A.** 1.59 °C

**Q.** And the Kd [5]?
**A.** 5.49 µM

**Q.** What about the Kd [6] of the same compound?
**A.** 2.66 µM

**Q.** And the Papp [7]?
**A.** 44.1 ×10⁻⁶ cm/s

**Q.** What about the pIC50 [8] of the same compound?
**A.** 4.79

**Q.** And the pIC50 [9]?
**A.** 5.40
